Results as given in PMC5099076 (Journal of medicinal chemistry, 2015).

Key:
Dynamic light scattering = assay type: physicochemical; settings: under assay conditions
Method in brief: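 Concentrated DMSO stocks of test compound diluted in assay buffer to a final 3.2% DMSO. Light scattering read with a 55 mW laser at 826.6 nm, 100% laser power, detector at 90°. Single-point measurements reported.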

PDK1 = target: T1, PDK1 (Homo sapiens, UniProt O15530); assay type: biochemical; settings: short peptide substrate, in vitro
T1 sequence (O15530 1-556): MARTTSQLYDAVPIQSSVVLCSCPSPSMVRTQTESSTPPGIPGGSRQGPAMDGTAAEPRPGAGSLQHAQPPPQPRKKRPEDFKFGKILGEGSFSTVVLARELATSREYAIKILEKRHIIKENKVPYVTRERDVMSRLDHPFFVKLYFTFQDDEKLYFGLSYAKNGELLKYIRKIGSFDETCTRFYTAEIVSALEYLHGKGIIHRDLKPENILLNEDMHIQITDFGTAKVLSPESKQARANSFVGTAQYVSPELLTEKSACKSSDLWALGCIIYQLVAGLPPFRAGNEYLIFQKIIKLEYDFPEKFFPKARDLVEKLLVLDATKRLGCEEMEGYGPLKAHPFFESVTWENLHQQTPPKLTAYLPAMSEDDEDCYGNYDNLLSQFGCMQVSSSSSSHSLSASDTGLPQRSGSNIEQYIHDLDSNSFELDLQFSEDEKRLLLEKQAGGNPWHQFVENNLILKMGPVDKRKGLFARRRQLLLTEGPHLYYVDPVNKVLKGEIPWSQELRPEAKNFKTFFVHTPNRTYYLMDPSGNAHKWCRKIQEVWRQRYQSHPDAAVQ

cruzain = assay: Cruzain assay; assay type: biochemical; settings: unrelated enzyme, test for aggregation-based mechanism
Method in brief: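 Test compound preincubated 5 min with 0.8 nM cruzain in 100 mM sodium acetate, pH 5.5, 5 mM DTT, with 0.01% Triton X-100 added where indicated. Reaction started with Z-FR-AMC; final 0.4 nM cruzain, 2.5 μM substrate, 0.5% DMSO. Fluorescence increase (ex 355/em 460 nm) recorded over 5 min. Run in duplicate; DMSO-only controls.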

PIF pocket of PDK1 = target: T2, PIF pocket of PDK1 (Homo sapiens, UniProt O15530); assay: Fluorescence polarization; assay type: binding
T2 sequence (O15530 1-556): T1 sequence (O15530 1-556)

Row | Binding to PDK1 (in words) (PIF pocket of PDK1; FP competitive binding assay) | SMILES | Formation of colloidal aggregates (Dynamic light scattering) | Maximal stimulation of PDK1 activity (PDK1) | Nonspecific inhibition of cruzain (cruzain) | LE (ligand efficiency) (PIF pocket of PDK1; binding energy (ΔG, kcal/mol) per non-hydrogen atom)
1 |  | Cc1ccc(OCCSc2nc3ccccc3n2CC(=O)O)c(C)c1 [compound 1] | Neither compound formed colloidal aggregates | ~ 1.8 fold | nor did either compound nonspecifically inhibit | 0.25 kcal/mol per non-hydrogen atom
2 | negligible | O=C(O)C/C(=C/c1cccc(C(F)(F)F)c1)c1nc2ccccc2o1 [compound 2] |  |  |  | 
3 |  | O=P(O)(O)[C@H](NC[C@@H]1CCCc2ccccc21)c1ccc(F)cc1 [compound 3] | Neither compound formed colloidal aggregates | ~ 1.8 fold | nor did either compound nonspecifically inhibit | 
